According to ChEMBL document CHEMBL1157150, “Synthesis, structure and antibacterial activity of novel 1-(5-substituted-3-substituted-4,5-dihydropyrazol-1-yl)ethanone oxime ester derivatives” (Bioorg Med Chem, 2008):
Converted amounts (≈) assume the structure as drawn. The source made the active and inactive calls. The rule behind the calls is not given here.

What was measured:
Bacillus subtilis = test: microbe, parasite or virus in culture; assay type: functional; conditions: ATCC 6633
Escherichia coli = test: Antibacterial activity against Escherichia coli ATCC 35218; assay type: functional
Pseudomonas aeruginosa = test: Antibacterial activity against Pseudomonas aeruginosa ATCC 13525; assay type: functional, organism-based
How it was run: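 Broth microdilution in MH medium with an inoculum of about 10⁵ cfu/mL. Compounds were serially diluted from a DMSO stock and incubated 24 h at 37 °C. MIC was read visually, then confirmed colorimetrically: MTT (2 mg/mL in PBS, pH 7.4) was added for 4–5 h at room temperature, the dye was extracted with isopropanol/5% 1 mol/L HCl for 12 h, and OD was read at 550 nm.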

Staphylococcus aureus = test: Antibacterial activity against Staphylococcus aureus ATCC 6538; assay type: functional
Pseudomonas fluorescens = test: Antibacterial activity against Pseudomonas fluorescens ATCC 13525; assay type: functional
[1] = Inhibition of Escherichia coli DNA gyrase supercoiling activity

Question: Which MIC (Bacillus subtilis) does the source give for `C/C(=N/OC(=O)c1ccccc1F)N1N=C(c2ccc(Cl)cc2Cl)CC1c1ccc(C(F)(F)F)cc1` (stereo not drawn) here?
Answer: 12.5 µg/mL (≈ 23.2 µM)

Question: And the MIC (Escherichia coli)?
Answer: 50 µg/mL (≈ 92.9 µM)

Question: What about the Activity (Pseudomonas aeruginosa) of the same molecule?
Answer: Active

Question: What about the MIC (Staphylococcus aureus) of the same molecule?
Answer: 50 µg/mL (≈ 92.9 µM)

Question: What about the MIC (Pseudomonas fluorescens) of the same molecule?
Answer: 12.5 µg/mL (≈ 23.2 µM)

Question: Which results are given for `C=CC(=O)O/N=C(/C)N1N=C(C)CC1c1ccc(OCc2ccc(F)cc2)cc1` (stereo not drawn)?
Answer: MIC (Bacillus subtilis): 12.5 µg/mL (≈ 31.6 µM); MIC (Escherichia coli): 25 µg/mL (≈ 63.2 µM); Activity (Pseudomonas aeruginosa): Active; MIC (Staphylococcus aureus): 50 µg/mL (≈ 126 µM); MIC (Pseudomonas fluorescens): 50 µg/mL (≈ 126 µM)

Question: For `C/C(=N/OC(=O)/C=C/c1ccccc1)N1N=C(c2ccc(Cl)cc2Cl)CC1c1ccccc1F` (stereo not drawn), which MIC (Bacillus subtilis) is on record?
Answer: 6.25 µg/mL (≈ 12.6 µM)

Question: And the MIC (Escherichia coli)?
Answer: 6.25 µg/mL (≈ 12.6 µM)

Question: And the Activity (Pseudomonas aeruginosa)?
Answer: Active

Question: What about the MIC (Staphylococcus aureus) of the same molecule?
Answer: 50 µg/mL (≈ 101 µM)

Question: What about the MIC (Pseudomonas fluorescens) of the same molecule?
Answer: 3.12 µg/mL (≈ 6.3 µM)

Question: What does the source list for `CC1=NN(/C(C)=N\OC(=O)c2ccc(C(F)(F)F)cc2)C(c2ccccc2OCc2ccc(F)cc2)C1` (stereo not drawn)?
Answer: MIC (Bacillus subtilis): 50 µg/mL (≈ 97.4 µM); MIC (Escherichia coli): 50 µg/mL (≈ 97.4 µM); Activity (Pseudomonas aeruginosa): Active; MIC (Staphylococcus aureus): 50 µg/mL (≈ 97.4 µM); MIC (Pseudomonas fluorescens): 50 µg/mL (≈ 97.4 µM)

Question: Which MIC (Bacillus subtilis) does the source give for `CCC(=O)O/N=C(/C)N1N=C(c2ccc(Cl)cc2Cl)CC1c1ccccc1F` (stereo not drawn) here?
Answer: 50 µg/mL (≈ 118 µM)

Question: What about the MIC (Escherichia coli) of the same molecule?
Answer: 50 µg/mL (≈ 118 µM)

Question: And the Activity (Pseudomonas aeruginosa)?
Answer: Active

Question: What about the MIC (Staphylococcus aureus) of the same molecule?
Answer: 50 µg/mL (≈ 118 µM)

Question: What about the MIC (Pseudomonas fluorescens) of the same molecule?
Answer: 50 µg/mL (≈ 118 µM)

Question: For `C/C(=N/OC(=O)c1ccc(Cl)cc1)N1N=C(c2ccc(Cl)cc2Cl)CC1c1ccc(C(F)(F)F)cc1` (stereo not drawn), which MIC (Bacillus subtilis) is on record?
Answer: 12.5 µg/mL (≈ 22.5 µM)

Question: What about the MIC (Escherichia coli) of the same molecule?
Answer: 50 µg/mL (≈ 90.1 µM)

Question: What about the Activity (Pseudomonas aeruginosa) of the same molecule?
Answer: Active

Question: And the MIC (Staphylococcus aureus)?
Answer: 50 µg/mL (≈ 90.1 µM)

Question: And the MIC (Pseudomonas fluorescens)?
Answer: 50 µg/mL (≈ 90.1 µM)

Question: Which MIC (Bacillus subtilis) does the source give for `CC1=NN2C(C1)c1ccccc1CC2(C)C` (stereo not drawn) here?
Answer: 1.25 µg/mL (≈ 5.83 µM)

Question: What about the MIC (Escherichia coli) of the same molecule?
Answer: 3.12 µg/mL (≈ 14.6 µM)

Question: And the IC50 [1]?
Answer: 0.125 µg/mL (≈ 0.583 µM)

Question: What about the MIC (Staphylococcus aureus) of the same molecule?
Answer: 3.12 µg/mL (≈ 14.6 µM)

Question: And the MIC (Pseudomonas fluorescens)?
Answer: 3.12 µg/mL (≈ 14.6 µM)

Question: With `COC1CC(c2ccccc2)=NN1/C(C)=N\OC(=O)c1ccco1` (stereo not drawn) as the molecule, how does the MIC (Bacillus subtilis) read?
Answer: 0.78 µg/mL (≈ 2.38 µM)

Question: And the MIC (Escherichia coli)?
Answer: 3.12 µg/mL (≈ 9.55 µM)

Question: What about the IC50 [1] of the same molecule?
Answer: 0.25 µg/mL (≈ 0.764 µM)

Question: And the MIC (Staphylococcus aureus)?
Answer: 3.12 µg/mL (≈ 9.55 µM)

Question: And the MIC (Pseudomonas fluorescens)?
Answer: 1.56 µg/mL (≈ 4.77 µM)

Question: For `CC1=NN(/C(C)=N\OC(=O)c2ccc(C(F)(F)F)cc2)C(c2ccc(OCc3ccc(F)cc3)cc2)C1` (stereo not drawn), which MIC (Bacillus subtilis) is on record?
Answer: 25 µg/mL (≈ 48.7 µM)

Question: And the MIC (Escherichia coli)?
Answer: 25 µg/mL (≈ 48.7 µM)

Question: What about the Activity (Pseudomonas aeruginosa) of the same molecule?
Answer: Active

Question: What about the MIC (Staphylococcus aureus) of the same molecule?
Answer: 50 µg/mL (≈ 97.4 µM)

Question: What about the MIC (Pseudomonas fluorescens) of the same molecule?
Answer: 25 µg/mL (≈ 48.7 µM)

Question: Which MIC (Bacillus subtilis) does the source give for `C/C(=N/OC(=O)c1ccccc1[N+](=O)[O-])N1N=C(c2ccc(Cl)cc2Cl)CC1c1ccccc1F` (stereo not drawn) here?
Answer: 25 µg/mL (≈ 48.5 µM)

Question: And the MIC (Escherichia coli)?
Answer: 50 µg/mL (≈ 97 µM)

Question: What about the Activity (Pseudomonas aeruginosa) of the same molecule?
Answer: Active

Question: And the MIC (Staphylococcus aureus)?
Answer: 50 µg/mL (≈ 97 µM)

Question: And the MIC (Pseudomonas fluorescens)?
Answer: 50 µg/mL (≈ 97 µM)

Question: What does the source list for `CCC(=O)O/N=C(/C)N1N=C(c2ccccc2)CC1OC` (stereo not drawn)?
Answer: MIC (Bacillus subtilis): 12.5 µg/mL (≈ 43.2 µM); MIC (Escherichia coli): 12.5 µg/mL (≈ 43.2 µM); MIC (Staphylococcus aureus): 25 µg/mL (≈ 86.4 µM); MIC (Pseudomonas fluorescens): 12.5 µg/mL (≈ 43.2 µM)

Question: For `CCC(=O)O/N=C(/C)N1N=C(c2ccc(Cl)cc2Cl)CC1c1ccc(C(F)(F)F)cc1` (stereo not drawn), which MIC (Bacillus subtilis) is on record?
Answer: 50 µg/mL (≈ 106 µM)

Question: And the MIC (Escherichia coli)?
Answer: 50 µg/mL (≈ 106 µM)

Question: And the Activity (Pseudomonas aeruginosa)?
Answer: Active

Question: What about the MIC (Staphylococcus aureus) of the same molecule?
Answer: 50 µg/mL (≈ 106 µM)

Question: And the MIC (Pseudomonas fluorescens)?
Answer: 50 µg/mL (≈ 106 µM)

Question: Which results are given for `COC1CC(c2ccccc2)=NN1/C(C)=N\OC(=O)/C=C/c1ccccc1` (stereo not drawn)?
Answer: MIC (Bacillus subtilis): 1.56 µg/mL (≈ 4.3 µM); MIC (Escherichia coli): 6.25 µg/mL (≈ 17.2 µM); MIC (Staphylococcus aureus): 12.5 µg/mL (≈ 34.4 µM); MIC (Pseudomonas fluorescens): 3.12 µg/mL (≈ 8.6 µM)

Question: With `C/C(=N/OC(=O)/C=C/c1ccccc1)N1N=C(c2ccc(Cl)cc2Cl)CC1c1ccc(C(F)(F)F)cc1` (stereo not drawn) as the molecule, how does the MIC (Bacillus subtilis) read?
Answer: 1.56 µg/mL (≈ 2.86 µM)

Question: And the MIC (Escherichia coli)?
Answer: 12.5 µg/mL (≈ 22.9 µM)

Question: What about the Activity (Pseudomonas aeruginosa) of the same molecule?
Answer: Active

Question: And the MIC (Staphylococcus aureus)?
Answer: 6.25 µg/mL (≈ 11.4 µM)

Question: What about the MIC (Pseudomonas fluorescens) of the same molecule?
Answer: 3.12 µg/mL (≈ 5.72 µM)

Question: With `CC1=NN(/C(C)=N\OC(=O)c2ccc(F)cc2)C(c2ccccc2OCc2ccc(F)cc2)C1` (stereo not drawn) as the molecule, how does the MIC (Bacillus subtilis) read?
Answer: > 50 µg/mL

Question: And the MIC (Escherichia coli)?
Answer: > 50 µg/mL

Question: And the Activity (Pseudomonas aeruginosa)?
Answer: Active

Question: What about the MIC (Staphylococcus aureus) of the same molecule?
Answer: > 50 µg/mL

Question: What about the MIC (Pseudomonas fluorescens) of the same molecule?
Answer: > 50 µg/mL

Question: For `CC1=NN(/C(C)=N\OC(=O)/C=C/c2ccccc2)C(c2ccc(OCc3ccc(F)cc3)cc2)C1` (stereo not drawn), which MIC (Bacillus subtilis) is on record?
Answer: 12.5 µg/mL (≈ 26.5 µM)

Question: And the MIC (Escherichia coli)?
Answer: 12.5 µg/mL (≈ 26.5 µM)

Question: And the Activity (Pseudomonas aeruginosa)?
Answer: Active

Question: What about the MIC (Staphylococcus aureus) of the same molecule?
Answer: 12.5 µg/mL (≈ 26.5 µM)

Question: What about the MIC (Pseudomonas fluorescens) of the same molecule?
Answer: 12.5 µg/mL (≈ 26.5 µM)

Question: What does the source list for `CC1=NN(/C(C)=N\OC(=O)c2ccccc2F)C(c2ccccc2OCc2ccc(F)cc2)C1` (stereo not drawn)?
Answer: MIC (Bacillus subtilis): 50 µg/mL (≈ 108 µM); MIC (Escherichia coli): 50 µg/mL (≈ 108 µM); Activity (Pseudomonas aeruginosa): Active; MIC (Staphylococcus aureus): 50 µg/mL (≈ 108 µM); MIC (Pseudomonas fluorescens): 50 µg/mL (≈ 108 µM)

Question: Which results are given for `COC1CC(c2ccccc2)=NN1/C(C)=N\OC(=O)c1ccc(C(F)(F)F)cc1` (stereo not drawn)?
Answer: MIC (Bacillus subtilis): 1.56 µg/mL (≈ 3.85 µM); MIC (Escherichia coli): 3.12 µg/mL (≈ 7.71 µM); IC50 [1]: 0.25 µg/mL (≈ 0.617 µM); MIC (Staphylococcus aureus): 1.56 µg/mL (≈ 3.85 µM); MIC (Pseudomonas fluorescens): 1.56 µg/mL (≈ 3.85 µM)

Question: Which MIC (Bacillus subtilis) does the source give for `C/C(=N/OC(=O)c1ccccc1C)N1N=C(c2ccc(Cl)cc2Cl)CC1c1ccccc1F` (stereo not drawn) here?
Answer: 50 µg/mL (≈ 103 µM)

Question: What about the MIC (Escherichia coli) of the same molecule?
Answer: 50 µg/mL (≈ 103 µM)

Question: What about the Activity (Pseudomonas aeruginosa) of the same molecule?
Answer: Active

Question: And the MIC (Staphylococcus aureus)?
Answer: 50 µg/mL (≈ 103 µM)

Question: And the MIC (Pseudomonas fluorescens)?
Answer: 50 µg/mL (≈ 103 µM)

Question: With `CC1=NN(/C(C)=N\OC(=O)c2ccccc2Cl)C(c2ccc(OCc3ccc(F)cc3)cc2)C1` (stereo not drawn) as the molecule, how does the MIC (Bacillus subtilis) read?
Answer: 50 µg/mL (≈ 104 µM)

Question: And the MIC (Escherichia coli)?
Answer: 50 µg/mL (≈ 104 µM)

Question: What about the Activity (Pseudomonas aeruginosa) of the same molecule?
Answer: Active

Question: And the MIC (Staphylococcus aureus)?
Answer: 12.5 µg/mL (≈ 26 µM)

Question: And the MIC (Pseudomonas fluorescens)?
Answer: 50 µg/mL (≈ 104 µM)

Question: Which MIC (Bacillus subtilis) does the source give for `C/C(=N/OC(=O)c1ccc(F)cc1)N1N=C(c2ccc(Cl)cc2Cl)CC1c1ccccc1F` (stereo not drawn) here?
Answer: 25 µg/mL (≈ 51.2 µM)

Question: What about the MIC (Escherichia coli) of the same molecule?
Answer: 25 µg/mL (≈ 51.2 µM)

Question: What about the Activity (Pseudomonas aeruginosa) of the same molecule?
Answer: Active

Question: What about the MIC (Staphylococcus aureus) of the same molecule?
Answer: 12.5 µg/mL (≈ 25.6 µM)

Question: What about the MIC (Pseudomonas fluorescens) of the same molecule?
Answer: 25 µg/mL (≈ 51.2 µM)

Question: Which results are given for `CCCC(=O)O/N=C(/C)N1N=C(C)CC1c1ccccc1OCc1ccc(F)cc1` (stereo not drawn)?
Answer: MIC (Bacillus subtilis): 50 µg/mL (≈ 122 µM); MIC (Escherichia coli): 50 µg/mL (≈ 122 µM); Activity (Pseudomonas aeruginosa): Active; MIC (Staphylococcus aureus): 50 µg/mL (≈ 122 µM); MIC (Pseudomonas fluorescens): 50 µg/mL (≈ 122 µM)

Question: Which MIC (Bacillus subtilis) does the source give for `CCCC(=O)O/N=C(/C)N1N=C(C)CC1c1ccc(OCc2ccc(F)cc2)cc1` (stereo not drawn) here?
Answer: 50 µg/mL (≈ 122 µM)

Question: And the MIC (Escherichia coli)?
Answer: > 50 µg/mL

Question: What about the Activity (Pseudomonas aeruginosa) of the same molecule?
Answer: Active

Question: What about the MIC (Staphylococcus aureus) of the same molecule?
Answer: > 50 µg/mL

Question: What about the MIC (Pseudomonas fluorescens) of the same molecule?
Answer: 50 µg/mL (≈ 122 µM)
